In ChEMBL document CHEMBL1255409, “In vitro activity of ceftaroline against 623 diverse strains of anaerobic bacteria” (2010):

Legend:
Assay type in all cases: functional
[1] = tested on: Prevotella disiens; test: Antimicrobial activity against Prevotella disiens under anaerobic conditions after 44 hrs by CLSI-M11-47 protocol based agar dilution method
How it was run: (§1)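 Clinical isolates were stored at −70°C in 20% skim milk and identified phenotypically or by partial 16S rRNA sequencing. Each strain was subcultured twice from frozen stock. Cell paste from 48-h cultures was suspended in brucella broth to a 0.5 McFarland standard. About 10^5 CFU per spot were applied by Steers replicator to agar dilution plates prepared on the day of testing. Plates were incubated 44 h at 37°C in an anaerobic chamber. MIC was taken as the lowest concentration giving complete inhibition or marked reduction of growth versus the drug-free control.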

[2] = tested on: Prevotella melaninogenica; test: Antimicrobial activity against Prevotella melaninogenica under anaerobic conditions after 44 hrs by CLSI-M11-47 protocol based agar dilution method; how it was run: as §1
[3] = tested on: Finegoldia magna; test: Antimicrobial activity against Finegoldia magna under anaerobic conditions after 44 hrs by CLSI-M11-47 protocol based agar dilution method
How it was run: (§2)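 Reference agar dilution per CLSI M11-A7 with plates made on test day. Clinical isolates were stored at −70°C in 20% skim milk, subcultured twice, and 48-h cell paste was suspended in brucella broth to 0.5 McFarland. About 10^5 CFU/spot was applied with a Steers replicator. Plates were incubated 44 h at 37°C anaerobically. MIC was the lowest concentration giving complete inhibition or marked growth reduction versus the drug-free control.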

[4] = tested on: Anaerococcus prevotii; test: Antimicrobial activity against Anaerococcus prevotii under anaerobic conditions after 44 hrs by CLSI-M11-47 protocol based agar dilution method; how it was run: as §2
[5] = tested on: Clostridium butyricum; test: Antimicrobial activity against Clostridium butyricum under anaerobic conditions after 44 hrs by CLSI-M11-47 protocol based agar dilution method
[6] = tested on: Clostridium paraputrificum; test: Antimicrobial activity against Clostridium paraputrificum under anaerobic conditions after 44 hrs by CLSI-M11-47 protocol based agar dilution method; how it was run: as §2
[7] = tested on: Peptoniphilus asaccharolyticus; test: Antimicrobial activity against Peptoniphilus asaccharolyticus under anaerobic conditions after 44 hrs by CLSI-M11-47 protocol based agar dilution method; how it was run: as §1
[8] = tested on: Anaerococcus; test: Antimicrobial activity against Anaerococcus sp. under anaerobic conditions after 44 hrs by CLSI-M11-47 protocol based agar dilution method; how it was run: as §2
[9] = tested on: Prevotella oris; test: Antimicrobial activity against Prevotella oris under anaerobic conditions after 44 hrs by CLSI-M11-47 protocol based agar dilution method; details: Segatella oris; how it was run: as §1
[10] = tested on: Lacticaseibacillus rhamnosus; test: Antimicrobial activity against Lactobacillus rhamnosus under anaerobic conditions after 44 hrs by CLSI-M11-47 protocol based agar dilution method; how it was run: as §1
[11] = tested on: Prevotella intermedia; test: Antimicrobial activity against Prevotella intermedia under anaerobic conditions after 44 hrs by CLSI-M11-47 protocol based agar dilution method; how it was run: as §1
[12] = tested on: Clostridium baratii; test: Antimicrobial activity against Clostridium baratii under anaerobic conditions after 44 hrs by CLSI-M11-47 protocol based agar dilution method
[13] = tested on: Anaerococcus lactolyticus; test: Antimicrobial activity against Anaerococcus lactolyticus under anaerobic conditions after 44 hrs by CLSI-M11-47 protocol based agar dilution method; how it was run: as §2
[14] = tested on: Parabacteroides merdae; test: Antimicrobial activity against Bacteroides merdae under anaerobic conditions after 44 hrs by CLSI-M11-47 protocol based agar dilution method; how it was run: as §2
[15] = tested on: Anaerococcus tetradius; test: Antimicrobial activity against Anaerococcus tetradius under anaerobic conditions after 44 hrs by CLSI-M11-47 protocol based agar dilution method; how it was run: as §2
[16] = tested on: Fusobacterium mortiferum; test: Antimicrobial activity against Fusobacterium mortiferum under anaerobic conditions after 44 hrs by CLSI-M11-47 protocol based agar dilution method; how it was run: as §2
[17] = tested on: Clostridium citroniae; test: Antimicrobial activity against Clostridium citroniae under anaerobic conditions after 44 hrs by CLSI-M11-47 protocol based agar dilution method; details: Enterocloster citroniae; how it was run: as §2
[18] = tested on: Lacrimispora sphenoides; test: Antimicrobial activity against Clostridium sphenoides under anaerobic conditions after 44 hrs by CLSI-M11-47 protocol based agar dilution method; how it was run: as §2
[19] = tested on: Solobacterium moorei; test: Antimicrobial activity against Solobacterium moorei under anaerobic conditions after 44 hrs by CLSI-M11-47 protocol based agar dilution method; how it was run: as §1
[20] = tested on: Eggerthella lenta; test: Antimicrobial activity against Eggerthella lenta under anaerobic conditions after 44 hrs by CLSI-M11-47 protocol based agar dilution method; how it was run: as §2
[21] = tested on: Thomasclavelia ramosa; test: Antimicrobial activity against Clostridium ramosum under anaerobic conditions after 44 hrs by CLSI-M11-47 protocol based agar dilution method; how it was run: as §2

CCO/N=C(\C(=O)N[C@@H]1C(=O)N2C(C(=O)[O-])=C(Sc3nc(-c4cc[n+](C)cc4)cs3)CS[C@H]12)c1nsc(NP(=O)(O)O)n1 [CEFTAROLINE FOSAMIL]
0.125 mg/L: MIC90 [4] | MIC90 [15] | MIC50 [19]
> 64 mg/L: MIC90 [14]
8 mg/L: MIC50 [16] | MIC50 [20]
16 mg/L: MIC90 [5] | MIC90 [6] | MIC90 [11] | MIC90 [12] | MIC90 [18] | MIC90 [20]
1 mg/L: MIC90 [8] | MIC90 [10] | MIC50 [11] | MIC90 [13] | MIC50 [17] | MIC50 [21] | MIC90 [21]
0.5 mg/L: MIC90 [3] | MIC50 [5] | MIC50 [6] | MIC50 [10] | MIC50 [12] | MIC50 [18]
0.06 mg/L: MIC50 [7] | MIC50 [8] | MIC50 [13]
0.25 mg/L: MIC50 [3] | MIC90 [7] | MIC90 [19]
2 mg/L: MIC50 [1] | MIC50 [2] | MIC50 [9] | MIC90 [17]
64 mg/L: MIC50 [14]
0.03 mg/L: MIC50 [4] | MIC50 [15]
32 mg/L: MIC90 [1] | MIC90 [2] | MIC90 [9] | MIC90 [16]

CO/N=C(\C(=O)N[C@@H]1C(=O)N2C(C(=O)O)=C(CSc3nc(=O)c(O)nn3C)CS[C@H]12)c1csc(N)n1 [CEFTRIAXONE]
2 mg/L: MIC50 [2] | MIC50 [5] | MIC50 [6] | MIC50 [12] | MIC50 [18] | MIC90 [19]
0.5 mg/L: MIC90 [4] | MIC90 [15] | MIC50 [19] | MIC90 [21]
0.25 mg/L: MIC50 [4] | MIC90 [7] | MIC50 [8] | MIC50 [13] | MIC50 [15] | MIC50 [21]
> 64 mg/L: MIC50 [14] | MIC90 [14] | MIC50 [16] | MIC90 [16] | MIC50 [20] | MIC90 [20]
8 mg/L: MIC90 [1] | MIC90 [3] | MIC90 [9]
16 mg/L: MIC90 [8] | MIC90 [11] | MIC90 [13]
0.125 mg/L: MIC50 [7]
64 mg/L: MIC90 [5] | MIC90 [6] | MIC90 [10] | MIC90 [12] | MIC90 [18]
32 mg/L: MIC90 [2] | MIC50 [10] | MIC90 [17]
1 mg/L: MIC50 [1] | MIC50 [9] | MIC50 [11]
4 mg/L: MIC50 [3] | MIC50 [17]

CCC[C@@H]1C[C@@H](C(=O)N[C@@H]([C@H]2O[C@H](SC)[C@H](O)[C@@H](O)[C@H]2O)[C@H](C)Cl)N(C)C1 [CLINDAMYCIN]
64 mg/L: MIC90 [8] | MIC90 [13]
4 mg/L: MIC50 [14] | MIC50 [21]
2 mg/L: MIC50 [3] | MIC50 [5] | MIC50 [6] | MIC90 [10] | MIC50 [12] | MIC90 [17] | MIC50 [18] | MIC90 [19] | MIC90 [20]
> 128 mg/L: MIC90 [2] | MIC90 [3] | MIC90 [7] | MIC90 [14]
16 mg/L: MIC90 [11]
128 mg/L: MIC90 [1] | MIC90 [4] | MIC90 [5] | MIC90 [6] | MIC90 [9] | MIC90 [12] | MIC90 [15] | MIC90 [18]
≤ 0.03 mg/L: MIC50 [1] | MIC50 [2] | MIC50 [9] | MIC50 [11]
1 mg/L: MIC50 [10] | MIC90 [16]
8 mg/L: MIC90 [21]
0.125 mg/L: MIC50 [7] | MIC50 [8] | MIC50 [13]
0.5 mg/L: MIC50 [4] | MIC50 [15] | MIC50 [17] | MIC50 [20]
0.06 mg/L: MIC50 [16] | MIC50 [19]

Cc1ncc([N+](=O)[O-])n1CCO [METRONIDAZOLE]
> 64 mg/L: MIC50 [10] | MIC90 [10]
0.25 mg/L: MIC50 [11] | MIC90 [17]
0.06 mg/L: MIC50 [17]
2 mg/L: MIC90 [1] | MIC90 [4] | MIC90 [9] | MIC90 [14] | MIC90 [15]
1 mg/L: MIC90 [2] | MIC90 [3] | MIC50 [4] | MIC50 [7] | MIC90 [7] | MIC50 [8] | MIC90 [11] | MIC50 [13] | MIC50 [14] | MIC50 [15] | MIC90 [16] | MIC90 [19] | MIC50 [20] | MIC90 [20] | MIC50 [21] | MIC90 [21]
4 mg/L: MIC90 [5] | MIC90 [6] | MIC90 [8] | MIC90 [12] | MIC90 [13] | MIC90 [18]
0.5 mg/L: MIC50 [1] | MIC50 [2] | MIC50 [3] | MIC50 [5] | MIC50 [6] | MIC50 [9] | MIC50 [12] | MIC50 [16] | MIC50 [18] | MIC50 [19]
